Assay [1] is filed under the species Rattus norvegicus. The assay can be described thus: Effective concentration required to increase time to the onset of contracture (TTC) in globally ischemic rat hearts. The assay is classed as functional.
The species entered for assay [2] is Rattus norvegicus. As to the kind of experiment: Inhibitory concentration against methoxamine-induced contractions in rat aorta. The class given is functional, organism-based.
The target of assay [3] is Sulfonylurea receptor 2, Kir6.2 (Homo sapiens) (UniProt Q14654+O60706). The assay can be described thus: Hill Coefficient calculated by curve fitting of data to a single binding site model. The assay is classed as protein-complex assay. The method, boiled down:
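Competition curves from displacement of 14 nM [3H]P1075 from canine cardiac P3 membranes (500–700 μg, 60 min, MgATP/vanadate/Mg2+ sucrose-Tris buffer pH 7.4, filtration read-out) were fitted to a single-site model to give the Hill coefficient.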

SMILES strings stand for the structures.

Consider `CC1(C)Oc2ccc(C#N)cc2[C@H](N2CCCC2=O)[C@H]1O` (single isomer, unassigned) [(-)-CROMAKALIM], for which the EC25 in the assay listed under Rattus norvegicus [1] was found to be 2300 nM. Moreover, the IC50 in the assay listed under Rattus norvegicus [2] turned out to be 40.1 nM.
For `CC(N/C(=N\C#N)Nc1ccncc1)C(C)(C)C` (stereo not given) [PINACIDIL ANHYDROUS], in the assay filed under Rattus norvegicus [1], the EC25 is given as 1200 nM. Also, in assay [3], the Hill coefficient is 0.86. Further, inhibition in the assay filed under Rattus norvegicus [2] (Rattus norvegicus, Aorta) was half-maximal at 59.6 nM (IC50).
In the assay listed under Rattus norvegicus [1], `CCC(C)(C)/N=C(\NC#N)Nc1cccc(S(=O)(=O)N2CCCCC2)c1` showed an EC25 of over 10000 nM. In the assay filed under Rattus norvegicus [2] (Rattus norvegicus, Aorta), this molecule displayed an IC50 of 12800 nM.
On to `CCC(C)(C)/N=C(\NC#N)Nc1ccc(C#N)cc1`, for which the EC25 in the assay filed under Rattus norvegicus [1] was 400 nM. Further, in assay [3], the Hill coefficient was 0.99. Further, in the assay filed under Rattus norvegicus [2] (Rattus norvegicus, Aorta), the half-maximal inhibitory concentration (IC50) amounted to 130 nM.
The like results for `CC(/N=C(\NC#N)Nc1ccc(C#N)cc1)C(C)(C)C` (stereo not given) were, in that order, 390 nM, 0.75 and 30.3 nM.
`CCC(C)(C)/N=C(\NC#N)Nc1ccc(S(=O)(=O)N2CCCCC2)cc1` displayed an EC25 in the assay filed under Rattus norvegicus [1] of over 10000 nM. In the assay listed under Rattus norvegicus [2] (Rattus norvegicus, Aorta), this molecule came in with a 50% inhibitory concentration (IC50) of over 30 nM.
As to `CC(C)/N=C(\NC#N)Nc1ccc(C#N)cc1`, the Hill coefficient in assay [3] is 0.81.
Still for that read-out and setting: under `COc1ccc(Cl)cc1C(=O)NCCc1ccc(S(=O)(=O)NC(=O)NC2CCCCC2)cc1` [GLYBURIDE] stands 0.67.
Turning to `CC(/N=C(\NC#N)Nc1ccccc1)C(C)(C)C` (stereo not given), in the assay listed under Rattus norvegicus [1], the EC25 came out at 1290 nM. Further, the Hill coefficient in assay [3] was 1.04. The molecule also gave an IC50 in the assay listed under Rattus norvegicus [2] (Rattus norvegicus, Aorta) of 980 nM.
Take `CC1(C)Oc2ccc(C#N)cc2[C@H](N2CCCC2=O)[C@H]1O` (single isomer, unassigned): in assay [3], the Hill coefficient was 1.5.
For `CC(C)(C)/N=C(\NC#N)Nc1ccc(C#N)cc1`, the EC25 in the assay listed under Rattus norvegicus [1] is 1380 nM. Further, the Hill coefficient in assay [3] was 1.15. The molecule further came in with an IC50 in the assay filed under Rattus norvegicus [2] (Rattus norvegicus, Aorta) of 530 nM.
With `CC1(C)Oc2ccc(C#N)cc2[C@H](N2CCCC2=O)[C@H]1O` [(-)-CROMAKALIM], the EC25 in the assay listed under Rattus norvegicus [1] is over 30000 nM. The IC50 in the assay filed under Rattus norvegicus [2] amounted to 6500 nM.
`CCC(C)(C)/N=C(\NC#N)Nc1ccc(I)cc1` came in with an EC25 in the assay filed under Rattus norvegicus [1] of 140 nM. The Hill coefficient in assay [3] was 0.76. In the assay listed under Rattus norvegicus [2] (Rattus norvegicus, Aorta), half-maximal inhibition (IC50) required 1.4 nM.
Take `C/N=C(\NC#N)Nc1ccc(C#N)cc1`: the EC25 in the assay listed under Rattus norvegicus [1] is listed as over 10000 nM. This molecule yielded an IC50 in the assay filed under Rattus norvegicus [2] (Rattus norvegicus, Aorta) of 130000 nM.
Turning to `CC1(C)Oc2ccc(C#N)cc2[C@H](N2CCCC2=O)[C@H]1O`, in assay [3], the Hill coefficient was 1.06.
In the case of `CCC(C)(C)/N=C(\NC#N)Nc1cccnc1`, the 25% effect concentration (EC25) in the assay listed under Rattus norvegicus [1] is on record as 60 nM. In addition, in assay [3], the Hill coefficient is 1.17. In the assay listed under Rattus norvegicus [2] (Rattus norvegicus, Aorta), this molecule displayed an IC50 of 4.4 nM.
On the same counts, the results for `CC(/N=C(\NC#N)Nc1cccc(C#N)c1)C(C)(C)C` (stereo not given) are 1460 nM, 0.67 and 190 nM.
`CCC(C)(C)/N=C(\NC#N)Nc1ccc(I)c(N=[N+]=[N-])c1` yielded an EC25 in the assay filed under Rattus norvegicus [1] of 39 nM. Also, the Hill coefficient in assay [3] was 0.82.

The record behind these values is ChEMBL document CHEMBL1131338, “Binding of ATP-sensitive potassium channel (KATP) openers to cardiac membranes: correlation of binding affinities with cardioprotective and smooth muscle relaxing potencies” (J Med Chem, 1998).
